According to ChEMBL document CHEMBL5107962, “Covalent sortase A inhibitor ML346 prevents Staphylococcus aureus infection of Galleria mellonella” (RSC Med Chem, 2022):
Active and inactive are the calls of the source. The rule behind the calls is not given here.

Experiments:
[1] = Inhibition of recombinant Streptococcus pyogenes sortase A deltaN81 transpeptidation expressed in Escherichia coli BL21 (DE3) cells using Abz-LPATG-Dnp as substrate preincubated for 20 mins followed by substrate addition and measured every 1 min for 15 mins by FRET assay
Method in brief: (§1)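 His-tagged enzyme purified by Ni-NTA and gel filtration. 1 µM SrtA preincubated with compound (0.05–50 µM) for 20 min at room temperature in 50 mM Tris-HCl pH 7.5, 150 mM NaCl, 5 mM CaCl2. Reaction started with 10 µM Abz-LPATG-Dnp, read at ex 309/em 420 nm. IC50 from a sigmoidal dose–response fit; triplicates, two experiments.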

[2] = Irreversible inhibition of recombinant Streptococcus pyogenes sortase A deltaN81 expressed in Escherichia coli BL21(DE3) cells using Abz-LPATG-Dnp as substrate preincubated for 10 mins followed by substrate addition and measured every 1 min for 15 mins by FRET-based assay
[3] = target: T1, Sortase A (Staphylococcus aureus, UniProt Q9S446); assay: Inhibition of recombinant Staphylococcus aureus sortase A deltaN24 transpeptidation expressed in Escherichia coli BL21 (DE3) cells using IsdA64 to 323 as substrate preincubated for 20 mins followed by substrate addition and measured after 1.5 hrs by SDS-PAGE-based assay
Method in brief: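 SrtA (200 µg mL-1) preincubated with inhibitor (1–50 µM) for 20 min at room temperature in Tris pH 7.5, NaCl, CaCl2 buffer. IsdA64-323 (300 µg mL-1 final) and 3 mM (Gly)3 added, incubated at 37 °C for 1.5 h, then run on 12% SDS-PAGE. IC50 from band quantification of precursor and mature product. Two independent experiments.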

[4] = tested on: Streptococcus pyogenes; assay: Irreversible inhibition of recombinant Streptococcus pyogenes sortase A deltaN81 expressed in Escherichia coli BL21(DE3) cells using Abz-LPATG-Dnp as substrate assessed as increase in Km preincubated for 60 mins followed by substrate addition and measured every 1 min for 15 mins by FRET-based assay; settings: time 75.0 min
Method in brief: (§2)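 SrtA (5 µM) incubated 1 h at room temperature with compound or DMSO, then inhibitor removed by centrifugal filtration. Aliquots taken before and after filtration were assayed with Abz-LPATG-Dnp (0.78–200 µM for Sa enzyme, 0.2–50 µM for Sp enzyme) at ex 309/em 420 nm for 15 min. Km fitted; MTSET as control; triplicates, run in duplicate.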

[5] = target: Cathepsin B (Homo sapiens, UniProt P07858); assay: Inhibition of cathepsin B (unknown origin) using Cbz-Phe-Arg-AMC as substrate at 20 uM preincubated for 5 mins followed by substrate addition and measured after 10 mins by fluorometric assay; settings: time 15.0 min
Method in brief: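 Cbz-Phe-Arg-AMC added (40 µM for B, 80 µM for L) and fluorescence read at ex 380/em 460 nm over 10 min. E64 at 6.25 nM as control. Triplicates, two experiments.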

[6] = Toxicity in Galleria mellonella larvae assessed as creamy colour appearance measured after 120 hrs
Method in brief: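 G. mellonella larvae (2-2.5 cm, creamy), starved 24 h, injected with 10 µL compound in vehicle (5% DMSO, 20% PEG300, 75% PBS with 6.6% solutol HS-15). Kept at 37 °C; survival and appearance recorded over 120 h with photography. Three independent experiments.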

[7] = Selectivity ratio of Kinact for irreversible inhibition of recombinant Staphylococcus aureus sortase A deltaN24 expressed in Escherichia coli BL21(DE3) cells to Kinact for irreversible inhibition of recombinant Streptococcus pyogenes sortase A deltaN81 expressed in Escherichia coli BL21(DE3) cells
[8] = Irreversible inhibition of recombinant Streptococcus pyogenes sortase A deltaN81 expressed in Escherichia coli BL21(DE3) cells using Abz-LPATG-Dnp as substrate preincubated for 60 mins followed by substrate addition and measured every 1 min for 15 mins by FRET-based assay
[9] = target: T1, Sortase A; assay: Inhibition of recombinant Staphylococcus aureus sortase A deltaN24 transpeptidation expressed in Escherichia coli BL21 (DE3) cells using Abz-LPATG-Dnp as substrate preincubated for 20 mins followed by substrate addition and measured every 1 min for 15 mins by FRET assay; method in brief: as §1
[10] = tested on: Sortase A (Staphylococcus aureus), Q9S446 [UNDEFINED MUTATION]; assay: (§3) Irreversible inhibition of recombinant Staphylococcus aureus sortase A deltaN24 expressed in Escherichia coli BL21(DE3) cells using Abz-LPATG-Dnp as substrate assessed as increase in Km preincubated for 60 mins followed by substrate addition and measured every 1 min for 15 mins by FRET-based assay; settings: time 75.0 min; method in brief: as §2
[11] = tested on: Staphylococcus aureus; assay: Antibacterial activity against Staphylococcus aureus Newman assessed as inhibition of bacterial growth incubated for 16 to 18 hrs; type: functional; settings: time 16-18 hrs
Method in brief: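 Broth microdilution: S. aureus in TSB, E. coli in LB. Overnight cultures diluted 1:1000, grown at 37 °C to A600 0.6, then diluted 1:400 into two-fold compound dilutions. Incubated 16–18 h at 37 °C without shaking. MIC taken as the lowest concentration with no visible growth. Two independent experiments.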

[12] = tested on: Staphylococcus aureus; assay: Anti-infectivity against methicillin-resistant Staphylococcus aureus USA300 infected in Galleria mellonella larvae assessed as survival at 12.5 mg/kg and measured after 120 hrs; type: functional, organism-based
Method in brief: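 G. mellonella larvae (2-2.5 cm, creamy), starved 24 h at room temperature. S. aureus grown in TSB to A600 1.0, washed and resuspended in PBS, premixed with compound in vehicle (5% DMSO, 20% PEG300, 75% PBS with 6.6% solutol HS-15). Injected into last proleg at about 1 × 10^6 CFU/larva (Newman) or 1 × 10^7 CFU/larva (USA300). Groups of 15 kept at 37 °C, survival recorded 120 h, Mantel–Cox test.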

[13] = tested on: Staphylococcus aureus; assay: Irreversible inhibition of recombinant Staphylococcus aureus sortase A deltaN24 C184A mutant expressed in Escherichia coli BL21(DE3) cells assessed as thermal stabilization by measuring change in melting temperature incubated for 15 mins by Nano DSF assay
Method in brief: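 40 µg SaSrtAΔN24 (wild type or C184A) in 100 µL 50 mM Tris-HCl pH 9.0, 150 mM NaCl, 5 mM CaCl2 incubated with compound for 15 min at room temperature, then centrifuged. Label-free nanoDSF read at 330/350 nm while ramping 30–90 °C at 2 °C per min. Tm taken from the first derivative of the ratio.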

[14] = tested on: Sortase A (Staphylococcus aureus), Q9S446 [UNDEFINED MUTATION]; assay: as §3, with “[…]” for “increase in Km”, “fluorescence intensity based” for “FRET-based”; settings: time 75.0 min
Method in brief: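 Variable inhibitor concentrations incubated with SaSrtAΔN24 or SpSrtAΔN81 for different times, followed by FRET enzyme kinetics with Abz-LPATG-Dnp. kobs fitted as kinact × [I]/(KI + [I]) to give kinact and KI.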

[15] = target: T1, Sortase A; assay: Irreversible inhibition of recombinant Staphylococcus aureus sortase A deltaN24 expressed in Escherichia coli BL21(DE3) cells using Abz-LPATG-Dnp as substrate preincubated for 20 mins followed by substrate addition and measured every 1 min for 15 mins by FRET-based assay
Method in brief: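 SaSrtAΔN24 preincubated with compound for 10, 20, 40 or 60 min before FRET IC50 determination with Abz-LPATG-Dnp in Tris pH 7.5, NaCl, CaCl2 buffer.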

SMILES: COc1ccc(/C=C/C=C2C(=O)NC(=O)NC2=O)cc1
- IC50 [1]: 1.37 µM
- IC50 [2]: 3.7 µM
- IC50 [3]: 2.65 µM
- inhibition [4]: Active
- inhibition [5]: Active
- Activity [6]: Non-Toxic
- Ratio [7]: 4
- IC50 [8]: 0.7 µM
- IC50 [9]: 0.37 µM
- inhibition [10]: Active
- MIC [11]: > 512 µg/mL
- Activity [12]: Active
- ΔTm [13]: -0.1 °C
- Ratio [14]: 0.075 µM⁻¹ min⁻¹
- IC50 [15]: 0.5 µM
